The subject of assay [1] is Pseudomonas aeruginosa. The experiment in a line: Antibacterial activity against 69_C12 allele containing Pseudomonas aeruginosa PAO1 H1109 mutant strain with recA::lux mutation after 24 hrs by broth microdilution technique. In kind it is functional. The method, boiled down:
(§1)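 Broth microdilution MIC with P. aeruginosa PAO1 H103 (wild type), Tn5-lux insertion mutants or complemented strain. Overnight LB cultures grown at 37°C with agitation, diluted 1:1,000 in LB. Antimicrobials made fresh daily. Growth scored after 24 h at 37°C. Four independent repeats; mode reported.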
A general note: Broth dilution looks for growth in wells or tubes with falling amounts of substance.

The test system of assay [2] is Pseudomonas aeruginosa. The experiment in a line: Effect on morphological change in Pseudomonas aeruginosa PAO1 H1105/lon+ assessed as elongation in cell length at 0.03 ug/ml by Grams staining-based light microscopy.
Assay [3] concerns Pseudomonas aeruginosa. The experiment in a line: Antibacterial activity against 74_D9 allele containing Pseudomonas aeruginosa PAO1 H1105 mutant strain with lon::lux mutation after 24 hrs by broth microdilution technique. The assay is classed as functional. The procedure, abridged: as §1
In assay [4] the test system is Pseudomonas aeruginosa. The experiment in a line: Antibacterial activity against 74_D9 allele containing Pseudomonas aeruginosa PAO1 H1105 mutant strain with lon::lux mutation assessed as fold decrease in MIC after 24 hrs by broth microdilution technique relative to wild type. In kind it is functional. The method, boiled down: as §1
The subject of assay [5] is Pseudomonas aeruginosa. The experiment in a line: Drug resistance in Pseudomonas aeruginosa PAO1 H1105 assessed as survivality at 0.0075 ug/ml after overnight incubation by adaptive resistance assay. The assay is classed as functional, organism-based.
Assay [6] deals with Pseudomonas aeruginosa. In words: Antibacterial activity against 31_C9 allele containing Pseudomonas aeruginosa PAO1 H1104 mutant strain with lon::lux mutation assessed as fold decrease in MIC after 24 hrs by broth microdilution technique relative to wild type. The assay is classed as functional. The procedure, abridged:
as §1

The test system of assay [7] is Pseudomonas aeruginosa. The experiment in a line: Effect on morphological change in Pseudomonas aeruginosa PAO1 H1105/lon+ assessed as restoration of cell division at 0.03 ug/ml by Grams staining-based light microscopy.
For assay [8], the system named is Pseudomonas aeruginosa. In words: Antibacterial activity against 63_H5 allele containing Pseudomonas aeruginosa PAO1 H1133 mutant strain with nfxB::lux mutation after 24 hrs by broth microdilution technique. The assay is classed as functional. The method, boiled down:
as §1

The subject of assay [9] is Pseudomonas aeruginosa. In words: Antibacterial activity against 6_G1 allele containing Pseudomonas aeruginosa PAO1 H1121 mutant strain with PA4961::lux mutation after 24 hrs by broth microdilution technique. In kind it is functional. The method, boiled down:
as §1

The subject of assay [10] is Pseudomonas aeruginosa. The experiment in a line: Antibacterial activity against 24_A2 allele containing Pseudomonas aeruginosa PAO1 H1106 mutant strain with lon::lux mutation after 24 hrs by broth microdilution technique. The assay is classed as functional. The method, boiled down: as §1
Assay [11] concerns Pseudomonas aeruginosa. The experiment in a line: Antibacterial activity against wild type Pseudomonas aeruginosa PAO1 H103 after 24 hrs by broth microdilution technique. In kind it is functional. The procedure, abridged: as §1
Assay [12] concerns Pseudomonas aeruginosa. The experiment in a line: Antibacterial activity against 24_A2 allele containing Pseudomonas aeruginosa PAO1 H1106 mutant strain with lon::lux mutation assessed as fold decrease in MIC after 24 hrs by broth microdilution technique relative to wild type. The assay is classed as functional. The procedure, abridged: as §1
Assay [13] relates to Pseudomonas aeruginosa. The experiment in a line: Increase in lon gene expression in Pseudomonas aeruginosa PAO1 H1105 mutant strain with lon::lux mutation assessed as incese in lon::lux fusion at 0.3 times MIC by luminescence assay relative to control. In kind it is functional, organism-based.
Assay [14] concerns Pseudomonas aeruginosa. In words: Antimicrobial activity in 0.01 ug/ml pretreated Pseudomonas aeruginosa PAO1 H103 at 2 times MIC after overnight incubation by adaptive resistance assay. The assay is classed as functional, organism-based. The procedure, abridged: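 Modified time-kill with PAO1 H103 grown to mid-log (OD600 0.5–0.6) in LB at 37°C with or without ciprofloxacin 0.01 or 0.03 µg/ml. Cells were pelleted, washed in prewarmed PBS pH 7.4, resuspended in prewarmed LB with ciprofloxacin 0.2 µg/ml (2× MIC) and shaken at 37°C. Samples taken every 15–20 min for 2 h and plated on LB agar for overnight CFU counts at 37°C. Four independent experiments.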

Assay [15] has as its system Pseudomonas aeruginosa. The experiment in a line: Antibacterial activity against 53_F11 allele containing Pseudomonas aeruginosa PAO1 H1124 mutant strain with PA5279::lux mutation after 24 hrs by broth microdilution technique. The assay is classed as functional. The method, boiled down:
as §1

In assay [16] the test system is Pseudomonas aeruginosa. The experiment in a line: Antibacterial activity against 70_H3 allele containing Pseudomonas aeruginosa PAO1 H1129 mutant strain with rnt::lux mutation after 24 hrs by broth microdilution technique. In kind it is functional. The procedure, abridged: as §1
In assay [17] the test system is Pseudomonas aeruginosa. In words: Antibacterial activity against 75_F11 allele containing Pseudomonas aeruginosa PAO1 H1136 mutant strain with PA5455::lux mutation after 24 hrs by broth microdilution technique. In kind it is functional. The method, boiled down:
as §1

In assay [18] the test system is Pseudomonas aeruginosa. In words: Antibacterial activity against Pseudomonas aeruginosa PAO1 H1105/lon+c mutant strain with lon::lux/lon+ mutation after 24 hrs by broth microdilution technique. The assay is classed as functional. The method, boiled down:
as §1

Assay [19] has as its system Pseudomonas aeruginosa. The experiment in a line: Effect on morphological change in Pseudomonas aeruginosa PAO1 H1105 assessed as elongation in cell length at 0.03 ug/ml by Grams staining-based light microscopy. In kind it is functional, organism-based.
Assay [20] concerns Pseudomonas aeruginosa. The experiment in a line: Antibacterial activity against Pseudomonas aeruginosa PAO1 H1105/lon+ mutant strain with lon::lux mutation assessed as fold decrease in MIC after 24 hrs by broth microdilution technique relative to wild type. In kind it is functional. The method, boiled down:
as §1

In assay [21] the test system is Pseudomonas aeruginosa. In words: Antibacterial activity against 16_G12 allele containing Pseudomonas aeruginosa PAO1 H1125 mutant strain with recG::lux mutation after 24 hrs by broth microdilution technique. The assay is classed as functional. The procedure, abridged:
as §1

The subject of assay [22] is Pseudomonas aeruginosa. In words: Antibacterial activity against 31_C9 allele containing Pseudomonas aeruginosa PAO1 H1104 mutant strain with lon::lux mutation after 24 hrs by broth microdilution technique. In kind it is functional. The method, boiled down:
as §1

Converted amounts (≈) assume the structure as drawn. The source made the active and inactive calls. The rule behind the calls is not given here. A value given as a limit tells only on which side of the number the result lay.

Broadly, the MIC is the lowest concentration found to suppress growth. As to `O=C(O)c1cn(C2CC2)c2cc(N3CCNCC3)c(F)cc2c1=O` [CIPROFLOXACIN], the minimal inhibitory concentration (MIC) with Pseudomonas aeruginosa [1] (PAO1 H1109, 24 h) was 0.05 µg/mL (≈ 0.151 µM); against Pseudomonas aeruginosa [3] (PAO1 H1105, 24 h) it was 0.025 µg/mL (≈ 0.0754 µM); in the assay with Pseudomonas aeruginosa [8] (PAO1 H1133, 24 h), 0.8 µg/mL (≈ 2.41 µM); against Pseudomonas aeruginosa [9] (PAO1 H1121, 24 h), 0.05 µg/mL (≈ 0.151 µM); in the assay on Pseudomonas aeruginosa [10] (PAO1 H1106, 24 h) it was 0.025 µg/mL (≈ 0.0754 µM); in the assay with Pseudomonas aeruginosa [11] (PAO1 H103, 24 h), 0.1 µg/mL (≈ 0.302 µM). Further, the MIC in the assay on Pseudomonas aeruginosa [15] (PAO1 H1124, 24 h) is 0.05 µg/mL (≈ 0.151 µM); in the assay with Pseudomonas aeruginosa [16] (PAO1 H1129, 24 h) it was 0.4 µg/mL (≈ 1.21 µM); in the assay with Pseudomonas aeruginosa [17] (PAO1 H1136, 24 h), 0.4 µg/mL (≈ 1.21 µM); against Pseudomonas aeruginosa [18], 0.1 µg/mL (≈ 0.302 µM); against Pseudomonas aeruginosa [21] (PAO1 H1125, 24 h), 0.025 µg/mL; against Pseudomonas aeruginosa [22] (PAO1 H1104, 24 h) it was 0.025 µg/mL (≈ 0.0754 µM). For the same molecule, the outcome in the assay with Pseudomonas aeruginosa [2], in the assay with Pseudomonas aeruginosa [5], in the assay on Pseudomonas aeruginosa [14] and in the assay on Pseudomonas aeruginosa [19] was inactive. Moreover, the “fold change (FC)” value with Pseudomonas aeruginosa [4] was 4; in the assay on Pseudomonas aeruginosa [6], 4; in the assay with Pseudomonas aeruginosa [12], 4; with Pseudomonas aeruginosa [20] it was 1. Besides, the outcome in the assay on Pseudomonas aeruginosa [7] and in the assay on Pseudomonas aeruginosa [13] was Active.

`C[C@@H](O)[C@H]1C(=O)N2C(C(=O)O)=C(SCCNC=N)C[C@H]12` [IMIPENEM ANHYDROUS]: the MIC against Pseudomonas aeruginosa [1] (PAO1 H1109, 24 h) is 1 µg/mL (≈ 3.34 µM); against Pseudomonas aeruginosa [3] (PAO1 H1105, 24 h) it was 1 µg/mL (≈ 3.34 µM); with Pseudomonas aeruginosa [8] (PAO1 H1133, 24 h) it was 1 µg/mL (≈ 3.34 µM); against Pseudomonas aeruginosa [9] (PAO1 H1121, 24 h), 1 µg/mL (≈ 3.34 µM); against Pseudomonas aeruginosa [10] (PAO1 H1106, 24 h) it was 1 µg/mL (≈ 3.34 µM); against Pseudomonas aeruginosa [11] (PAO1 H103, 24 h) it was 1 µg/mL (≈ 3.34 µM). Moreover, the MIC came out at 1 µg/mL (≈ 3.34 µM) with Pseudomonas aeruginosa [15] (PAO1 H1124, 24 h); 1 µg/mL (≈ 3.34 µM) against Pseudomonas aeruginosa [16] (PAO1 H1129, 24 h); 1 µg/mL (≈ 3.34 µM) in the assay on Pseudomonas aeruginosa [17] (PAO1 H1136, 24 h); 1 µg/mL (≈ 3.34 µM) in the assay with Pseudomonas aeruginosa [18]; 1 µg/mL in the assay with Pseudomonas aeruginosa [21] (PAO1 H1125, 24 h); 1 µg/mL (≈ 3.34 µM) against Pseudomonas aeruginosa [22] (PAO1 H1104, 24 h).

Regarding `CCn1cc(C(=O)O)c(=O)c2ccc(C)nc21` [NALIDIXIC ACID], the MIC stood at 256 µg/mL (≈ 1100 µM) in the assay on Pseudomonas aeruginosa [1] (PAO1 H1109, 24 h); 128 µg/mL (≈ 551 µM) against Pseudomonas aeruginosa [3] (PAO1 H1105, 24 h); 512 µg/mL (≈ 2200 µM) against Pseudomonas aeruginosa [8] (PAO1 H1133, 24 h); 128 µg/mL (≈ 551 µM) against Pseudomonas aeruginosa [9] (PAO1 H1121, 24 h); 128 µg/mL (≈ 551 µM) in the assay with Pseudomonas aeruginosa [10] (PAO1 H1106, 24 h); 256 µg/mL (≈ 1100 µM) in the assay with Pseudomonas aeruginosa [11] (PAO1 H103, 24 h). The MIC came out at 128 µg/mL (≈ 551 µM) against Pseudomonas aeruginosa [15] (PAO1 H1124, 24 h); 512 µg/mL (≈ 2200 µM) in the assay with Pseudomonas aeruginosa [16] (PAO1 H1129, 24 h); 512 µg/mL (≈ 2200 µM) with Pseudomonas aeruginosa [17] (PAO1 H1136, 24 h); 256 µg/mL (≈ 1100 µM) in the assay on Pseudomonas aeruginosa [18]; 128 µg/mL in the assay on Pseudomonas aeruginosa [21] (PAO1 H1125, 24 h); 128 µg/mL (≈ 551 µM) in the assay with Pseudomonas aeruginosa [22] (PAO1 H1104, 24 h). For the same molecule, the fold change (FC) was 2 with Pseudomonas aeruginosa [4], 2 in the assay with Pseudomonas aeruginosa [6], 2 in the assay on Pseudomonas aeruginosa [12] and 1 with Pseudomonas aeruginosa [20].

With `CCn1cc(C(=O)O)c(=O)c2cc(F)c(N3CCNCC3)cc21` [NORFLOXACIN], the minimum inhibitory concentration (MIC) is 0.075 µg/mL (≈ 0.235 µM) in the assay on Pseudomonas aeruginosa [1] (PAO1 H1109, 24 h); 0.075 µg/mL (≈ 0.235 µM) with Pseudomonas aeruginosa [3] (PAO1 H1105, 24 h); over 0.6 µg/mL against Pseudomonas aeruginosa [8] (PAO1 H1133, 24 h); 0.075 µg/mL (≈ 0.235 µM) in the assay with Pseudomonas aeruginosa [9] (PAO1 H1121, 24 h); 0.15 µg/mL (≈ 0.47 µM) in the assay on Pseudomonas aeruginosa [10] (PAO1 H1106, 24 h); 0.3 µg/mL (≈ 0.939 µM) against Pseudomonas aeruginosa [11] (PAO1 H103, 24 h). Besides, the MIC against Pseudomonas aeruginosa [15] (PAO1 H1124, 24 h) is 0.15 µg/mL (≈ 0.47 µM); with Pseudomonas aeruginosa [16] (PAO1 H1129, 24 h), over 0.6 µg/mL; in the assay on Pseudomonas aeruginosa [17] (PAO1 H1136, 24 h) it was over 0.6 µg/mL; against Pseudomonas aeruginosa [18] it was 0.3 µg/mL (≈ 0.939 µM); in the assay with Pseudomonas aeruginosa [21] (PAO1 H1125, 24 h) it was 0.15 µg/mL; with Pseudomonas aeruginosa [22] (PAO1 H1104, 24 h), 0.15 µg/mL (≈ 0.47 µM). Moreover, the “fold change (FC)” value with Pseudomonas aeruginosa [4] came to 4; with Pseudomonas aeruginosa [6] it was 2; in the assay with Pseudomonas aeruginosa [12], 2; in the assay with Pseudomonas aeruginosa [20], 1.

As to GENTAMICIN, the MIC in the assay on Pseudomonas aeruginosa [1], with Pseudomonas aeruginosa [3], in the assay on Pseudomonas aeruginosa [8], against Pseudomonas aeruginosa [9], in the assay with Pseudomonas aeruginosa [10] and against Pseudomonas aeruginosa [11] was 2 µg/mL throughout. Also, the MIC in the assay on Pseudomonas aeruginosa [15] came out at 2 µg/mL; against Pseudomonas aeruginosa [16] it was 2 µg/mL; against Pseudomonas aeruginosa [17], 2 µg/mL; against Pseudomonas aeruginosa [21], 2 µM; against Pseudomonas aeruginosa [22], 2 µg/mL.
